# High-throughput results as filed in PubChem.
# Only some compounds are listed: those with a hit (about 1.8% of all), similar ones and a draw of the others.
# ABHD4 inh: ABHD4 inhibitors, primary screen, biochemical, fluorescence polarization, mouse; purified mABHD4, FP-Rh probe fluorescence polarization; inhibition, % at 8.92 µM; 370,000 tested, 0.54% active; AID 720543, 2013;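 active means inhibition exceeding the mean over every tested compound plus 3 SD, cut at about 30% in these data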;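 further: 0% = plate median of compound wells and 100% = S159A mutant with DMSO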
#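 Test system: mouse ABHD4 enzyme, wild type. Reagent: FP-Rh fluorescent activity-based probe, added after compound pre-incubation. Timing: pre-incubation 45 min, probe exposure 60 min, at 25 °C. Technique: FP readout, ex 525 nm / em 598 nm. Benchmarks: high control S159A mutant with DMSO, low control median of compound wells.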
# HTRA1 inhibitor: HTRA1 serine protease inhibitors, primary screen, biochemical, fluorescence polarization, HTS; Q92743; recombinant HTRA1, FP-rhodamine activity-based probe; inhibition, % at 5.96 µM; 340,000 tested, 0.5% active; AID 504803, 2011; in the data active means inhibition above about 36%;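 further: 0% = enzyme with DMSO and 100% = wells lacking enzyme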
# SIAE primary: human SIAE inhibitors, primary screen, biochemical, fluorescence polarization, FP-Rh probe, 1536-well HTS; inhibition, % at 9.66 µM; AID 1053197, 2014; 370,000 tested, 0.69% active; SIAE FP-Rh probe binding;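 active means inhibition above a cutoff: mean of compounds within the control limits plus 3 SD of those, cut at about 17% in these data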;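 further: 0% = plate median of compound wells and 100% = probe without SIAE protein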
# TCR CD3 inh: inhibitors of human TCR-CD3 interaction, primary screen, biochemical, fluorescence, TAMRA-labeled TCR probe; T-cell receptor (TCR); inhibition, % at 9.4 µM; 360,000 tested, 0.37% active; in the data active means inhibition above about 19%;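 further: recombinant mutant TCR 2C K166C tagged with TAMRA read by polarization; 0% = receptor in buffer alone and 100% = receptor with positive control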
# Tn7 DDE FP: inhibitors of Tn7 peptide binding to fibrin DD(E), primary screen, biochemical, fluorescence polarization, human fibrin, Tn7 probe | AID 720508, 2013 | FP displacement of FITC-Tn7 peptide from fibrin DD(E); 0% = median of compound wells per plate | Fibrinogen beta chain (Homo sapiens), P02675 | inhibition, % at 8.3 µM | 370,000 tested, 0.13% active;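 active means inhibition above the mean of compounds falling within the control limits plus 3 SD of them, cut at about 14% in these data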;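 further: 0% = plate median of compound wells and 100% = 10 µM Aha-Tn7 peptide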
# Target sequence (P02675 whole entry, looked up): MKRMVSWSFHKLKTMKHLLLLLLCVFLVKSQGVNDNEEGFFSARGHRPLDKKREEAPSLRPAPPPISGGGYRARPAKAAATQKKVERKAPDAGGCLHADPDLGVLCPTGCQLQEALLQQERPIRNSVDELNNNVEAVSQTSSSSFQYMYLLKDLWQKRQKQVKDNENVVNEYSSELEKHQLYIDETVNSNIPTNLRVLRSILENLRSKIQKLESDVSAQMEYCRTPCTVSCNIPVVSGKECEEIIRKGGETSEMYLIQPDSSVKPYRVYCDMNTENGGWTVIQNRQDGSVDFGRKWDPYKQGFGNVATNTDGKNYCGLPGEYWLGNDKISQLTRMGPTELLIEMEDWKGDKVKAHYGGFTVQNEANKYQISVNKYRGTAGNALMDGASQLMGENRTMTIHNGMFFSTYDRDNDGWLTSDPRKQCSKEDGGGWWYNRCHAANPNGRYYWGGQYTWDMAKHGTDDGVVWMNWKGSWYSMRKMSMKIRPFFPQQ
#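 Assay system: Fibrin-DD(E) protein isolated from polymerized human fibrin clots; read-out basis: percent inhibition; medium: Tris/NaCl/CaCl2 buffer, pH 7.8; signal: FP measurement; incubation: 10 min plus 3 h, room temperature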
# Tn6 DDE FP: inhibitors of Tn6 peptide binding to fibrin DD(E), primary screen, biochemical, fluorescence polarization, human fibrin, Tn6 probe; Fibrinogen beta chain (Homo sapiens), P02675; 370,000 tested, 0.21% active; Fibrin DD(E) TRITC-Tn6 fluorescence polarization displacement; inhibition, % at 8.3 µM;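 active means inhibition above a per-campaign cutoff: mean of compounds within control limits plus 3 SD, cut at about 15% in these data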;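 further: 0% = median of all compound wells on the plate and 100% = blocking peptide control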
# DDE Tn6 FP ctr: DD(E)-Tn6 binding inhibition, counter-screen | inhibition, % at 8.3 µM | shares compounds with Tn6 DDE FP | AID 720621 | 680 tested, 2% active | Fibrin DD(E), TRITC-Tn6 fluorescence polarization displacement; 0% = median of compound wells, not DMSO;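 active means inhibition above the mean of test compounds lying between the control limits plus 3 SD of those, cut at about 14% in these data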;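 further: 0% = median of compound wells and 100% = wells with Aha-Tn7 blocking peptide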
# Tn6 DDE conf: inhibitors of Tn6 peptide binding to fibrin DD(E), confirmation, biochemical, fluorescence polarization, human fibrin, Tn6 probe | 680 tested, 10% active | shares compounds with Tn6 DDE FP | AID 720631, 2013 | inhibition, % at 8.3 µM | FP displacement of TRITC-Tn6 peptide from DD(E); 0% = per-plate median of test wells;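 active means inhibition above the mean of compounds lying within the control limits plus 3 SD, cut at about 16% in these data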;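 further: 100% = high control wells holding a competing inhibitor peptide at 10 µM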
# * = called active by the depositor; nt = no result given.
SMILES,ABHD4 inh,HTRA1 inhibitor,SIAE primary,TCR CD3 inh,Tn7 DDE FP,Tn6 DDE FP,DDE Tn6 FP ctr,Tn6 DDE conf
CCCS(=O)(=O)NC(=O)C1(C)CCN(C(=O)c2cccc(OC(F)(F)F)c2)C1 (stereo not drawn),-4,nt,3,-6,4,15*,-8,-8
CCN1CC2=C(OC(N)=C(C#N)C2c2ccccc2)/C(=C\c2ccccc2)C1 (stereo not drawn),-3,-8,3,3,-1,25*,12,7
CC[C@H](C)/C=C(C)/C=C/C(=O)Cc1cc(O)c(C)c(O)c1C=O,17,21,4,1,10,16*,0,5
O=C(Nc1ccccc1C(F)(F)F)c1ccsc1,-8,2,-3,-5,7,-5,nt,nt
N=c1c(C(=O)NC2CCCC2)cc2c(=O)n3ccccc3nc2n1CCN1CCOCC1,9,-3,-2,0,-1,16*,0,-2
CCOc1ccc(NC(=O)C(CC)NC(=O)c2ccccc2CO)cc1 (stereo not drawn),1,8,-2,2,1,20*,-3,-6
O=C(CN1CCN(Cc2ccccc2)CC1)N/N=C\c1ccccc1[N+](=O)[O-],1,nt,1,nt,7,0,nt,nt
C(=C\c1ccccc1)/C=N/Nc1nc2ccccc2s1,8,-15,-1,-15,0,-9,nt,nt
O=C1NC[C@@H](c2ccccc2)OC(=O)[C@@H](Cc2ccc(F)cc2)CC/C=C/C[C@@H]1CC(=O)N(CCO)Cc1ccccc1,-10,-14,-2,8,8,16*,7,0
CC(=O)N1CCN(C(=O)CCNS(=O)(=O)c2ccc(Br)cc2)CC1,-2,-2,-6,0,0,18*,0,-4
CC1CC(C)CN(S(=O)(=O)c2ccc3c(c2)oc(=O)n3CC(=O)N(C)Cc2ccccc2)C1 (stereo not drawn),8,0,-7,-7,3,15*,1,-4
Cc1ccc2nc(SCC(=O)N/N=C/c3ccco3)cc(C)c2c1,-3,-26,5,6,-2,-5,nt,nt
C[C@@H]1C=CCCO[C@]12C(=O)N(Cc1ccc(Br)cc1)c1cccc(Br)c12,-1,nt,-5,2,6,-3,nt,nt
COc1ccc(C(=O)N(C)Cc2ccc(C)o2)cc1OC1CCN(C(C)=O)CC1,-3,-2,-2,-1,-5,16*,9,6
CCOC(=O)N1CCN(C(=O)C[C@H]2C[C@@]3(C(=O)OC)C(=C[C@H](COCc4ccccc4)O[C@@H]3C)N(CCC3=CCCCC3)C2=O)CC1,1,nt,3,3,-2,-3,nt,nt
CC1CCN(C(=O)COC(=O)Cc2c[nH]c3ccccc23)CC1,0,9,7,-2,2,21*,5,-6
CC(COc1ccc(OC(F)(F)F)cc1)CN1CCC(C(O)(c2ccccc2)c2ccccc2)CC1 (stereo not drawn),8,nt,-2,nt,2,22*,8,8
COC(=O)[C@@H](Cc1ccccc1)N[C@H](/C=C/c1ccccc1)[C@@H](O)Cc1ccccc1,-1,nt,-1,-2,-3,-2,nt,nt
CCOC(=O)C(=CNc1ccc(C)cc1C)C(=O)OCC,1,-2,-12,2,3,15*,8,4
Cc1ccc([N+](=O)[O-])cc1NC(=O)C1CCCC1,-6,2,5,6,-5,2,nt,nt
O=C(N/N=C/c1cccc(O)c1)c1cc(-c2ccccc2)nc2ccccc12,-56,-55,-34,-2,0,6,nt,nt
Cc1cccc2c(N=NC(=O)c3ccc(NS(=O)(=O)c4cccs4)cc3)c(O)[nH]c12,7,-5,-25,15,7,-6,nt,nt
CCc1ccc(OCC(=O)Nc2ccc3oc(=O)ccc3c2)cc1,-4,-9,-12,5,6,17*,5,-2
O=C(Cn1c(=O)[nH]c2ccsc2c1=O)N1CCN(c2ccc(F)cc2)CC1,2,nt,-1,3,1,16*,2,-3
Cc1cccc(Cn2cc(COC(=O)NCCc3ccccc3)nn2)c1,-1,nt,-4,nt,-9,-1,nt,nt
SMILES,ABHD4 inh,HTRA1 inhibitor,SIAE primary,TCR CD3 inh,Tn7 DDE FP,Tn6 DDE FP,DDE Tn6 FP ctr,Tn6 DDE conf
CCN(Cc1ccncc1)C(=O)C(CO)c1ccccc1 (stereo not drawn),3,3,3,7,3,20*,3,-8
Cc1ccc(N2NC(=O)/C(=C/c3ccc(-c4ccc(Cl)c(C(=O)O)c4)o3)C2=O)cc1C,12,8,5,-7,1,-2,nt,nt
O=C(NCCc1csc(-c2ccccc2)n1)c1ccc(Br)o1,2,-12,-1,3,1,5,nt,nt
COc1cc(CNc2ccc(O)cc2)cc(Br)c1OCc1ccccc1F,nt,33,nt,nt,nt,nt,nt,nt
Oc1c(C(Nc2cccc(C(F)(F)F)c2)c2ccncc2)ccc2cccnc12 (stereo not drawn),11,25,0,-5,3,-5,nt,nt
Cc1ccc(N=C2NC(=O)/C(=C/C=C/c3ccco3)S2)cc1,19,20,14,8,-6,-7,nt,nt
C#CCn1c(S(=O)(=O)Cc2ccccc2Cl)nc(-c2ccccc2)c1-c1ccccc1,-8,-4,-2,5,-3,16*,12,8
COCCNC(=O)CC(c1ccccc1)c1ccccc1,1,-1,-6,8,9,-1,nt,nt
COc1cccc(/C=C2\CC3(OC(=O)c4cccc(F)c4)CCCN2C3)c1 (stereo not drawn),-1,nt,5,nt,-6,-9,nt,nt
COc1ccc(S(=O)(=O)N(C)CC(=O)Nc2ccccc2OC)cc1,-2,2,5,3,6,23*,5,0
